Here are results for 2 molecules from publication PMC6175042 (Journal of nuclear medicine : official publication, Society …, 2018).

Series [1] has as its system αvβ3 integrin. The following applies: cited from earlier work.
The test system of series [2] is αvβ3 integrin-positive SK-RC-52 xenograft tumours. Put plainly: Ex vivo biodistribution in mice with SK-RC-52 xenografts. The note with it: i.v. 0.5 nmol/mouse, 1 h post injection, n=5; for Tumour uptake, SK-RC-52: mean ± SD; for Tumour-to-blood ratio, SK-RC-52 / Tumour-to-duodenum ratio / Tumour-to-heart ratio / Tumour-to-kidneys ratio / Tumour-to-liver ratio / Tumour-to-lung ratio / Tumour-to-muscle ratio / Tumour-to-pancreas ratio / Tumour-to-spleen ratio / Tumour-to-stomach ratio: SK-RC-52. Put shortly:
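Female athymic BALB/c nu/nu mice (6–8 weeks) received 2x10^6 SK-RC-52 cells s.c. in the left flank. Cells were grown in RPMI 1640 with 10% FCS and 1% glutamine. The 68Ga-labelled test compound (15 MBq in 0.3 ml PBS with 0.5% BSA, pH 7.4) was injected via the tail vein into awake, heat-lamp-warmed mice. After CO2/O2 euthanasia, tissues were dissected, weighed and gamma-counted against 1% standards, giving %ID/g.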

Series [3] deals with αvβ3 integrin-negative FaDu xenograft tumours (αvβ3 integrin expressed solely on neovasculature). Nature of the series: Ex vivo biodistribution in mice with FaDu xenografts. The note with it: i.v. 0.5 nmol/mouse, 1 h post injection, n=5; for Tumour uptake, FaDu: mean ± SD; for Tumour-to-blood ratio, FaDu / Tumour-to-duodenum ratio / Tumour-to-heart ratio / Tumour-to-kidneys ratio / Tumour-to-liver ratio / Tumour-to-lung ratio / Tumour-to-muscle ratio / Tumour-to-pancreas ratio / Tumour-to-spleen ratio / Tumour-to-stomach ratio: FaDu.

Assay in series [4]: as above
The note with it: female, BALB/c nude (BALB/c nu/nu/Foxn1nu), mouse, salivary glands, iv, 0.5 nmol/mouse.

The term tissue uptake denotes the share of the injected amount in each gram of the tissue. A higher tissue uptake goes with high uptake. As to `C/C1=C/C(=O)N(O)CCC[C@H](NC(=O)CCC(=O)NCCCC[C@@H]2NC(=O)[C@@H](Cc3ccccc3)NC(=O)[C@H](CC(=O)O)NC(=O)CNC(=O)[C@H](CCCNC(=N)N)NC2=O)C(=O)OCC/C(C)=C\C(=O)N(O)CCC[C@H](NC(=O)CCC(=O)NCCCC[C@@H]2NC(=O)[C@@H](Cc3ccccc3)NC(=O)[C@H](CC(=O)O)NC(=O)CNC(=O)[C@H](CCCNC(=N)N)NC2=O)C(=O)OCC/C(C)=C\C(=O)N(O)CCC[C@H](NC(=O)CCC(=O)NCCCC[C@@H]2NC(=O)[C@@H](Cc3ccccc3)NC(=O)[C@H](CC(=O)O)NC(=O)CNC(=O)[C@H](CCCNC(=N)N)NC2=O)C(=O)OCC1` [^68Ga-FSC-(RGD)3, metal not drawn], the “Tumour targeting compared to monomeric RGD peptides” value in series [1] was “improved tumour targeting”. Besides, in series [2], the “Tumour uptake, SK-RC-52” value is recorded as 12.5±2.5 %ID/g; the “Tumour-to-blood ratio, SK-RC-52” value was determined as 30.7±8.1; the Tumour-to-duodenum ratio is 1.5±0.4; the Tumour-to-heart ratio is 12.4±3.2. Besides, in series [2], the Tumour-to-kidneys ratio is 1.9±0.3, the Tumour-to-liver ratio came to 2.5±0.2, the Tumour-to-lung ratio stood at 4.8±0.9 and the Tumour-to-muscle ratio stood at 17.2±3.2. Moreover, in series [2], the Tumour-to-pancreas ratio was determined as 17.9±3.5, the Tumour-to-spleen ratio is on record as 2.6±0.5 and the Tumour-to-stomach ratio is 2.6±0.3. In series [3], the “Tumour uptake, FaDu” value was 1.9±0.3 %ID/g; the “Tumour-to-blood ratio, FaDu” value came to 3.5±0.6; the Tumour-to-duodenum ratio worked out at 0.4±0.08; the Tumour-to-heart ratio was determined as 2.4±0.4. Further, in series [3], the Tumour-to-kidneys ratio amounted to 0.4±0.05, the Tumour-to-liver ratio is 0.8±0.1, the Tumour-to-lung ratio is reported as 0.9±0.1 and the Tumour-to-muscle ratio is given as 3.6±0.6. In addition, in series [3], the Tumour-to-pancreas ratio was found to be 3.0±0.4, the Tumour-to-spleen ratio was 0.6±0.06 and the Tumour-to-stomach ratio is 0.6±0.1. Further, the tissue uptake at 1 h in series [4] amounted to 2.2 ± 0.3 %ID/g.
In the case of `N=C(N)NCCC[C@@H]1NC(=O)[C@H](CCCCNC(=O)CCOCCOCCOCCOCCNC(=O)CCP(=O)(O)CN2CCN(CP(=O)(O)CCC(=O)NCCOCCOCCOCCOCCC(=O)NCCCC[C@@H]3NC(=O)[C@@H](Cc4ccccc4)NC(=O)[C@H](CC(=O)O)NC(=O)CNC(=O)[C@H](CCCNC(=N)N)NC3=O)CCN(CP(=O)(O)CCC(=O)NCCOCCOCCOCCOCCC(=O)NCCCC[C@@H]3NC(=O)[C@@H](Cc4ccccc4)NC(=O)[C@H](CC(=O)O)NC(=O)CNC(=O)[C@H](CCCNC(=N)N)NC3=O)CC2)NC(=O)[C@@H](Cc2ccccc2)NC(=O)[C@H](CC(=O)O)NC(=O)CNC1=O` (single isomer, unassigned) [^68Ga-TRAP-(RGD)3, metal not drawn], in series [1], the “Tumour targeting compared to monomeric RGD peptides” value is on record as “improved tumour targeting”. Besides, in series [2], the “Tumour uptake, SK-RC-52” value stood at 4.4±0.8 %ID/g; the “Tumour-to-blood ratio, SK-RC-52” value was found to be 38.5±3.8; the Tumour-to-duodenum ratio came to 1.4±0.4; the Tumour-to-heart ratio is reported as 15.3±2.3. In addition, in series [2], the Tumour-to-kidneys ratio was 1.1±0.1, the Tumour-to-liver ratio is 3.0±0.5, the Tumour-to-lung ratio is 4.8±0.9 and the Tumour-to-muscle ratio worked out at 20.9±3.6. Also, in series [2], the Tumour-to-pancreas ratio worked out at 17.3±3.7, the Tumour-to-spleen ratio was found to be 3.0±0.5 and the Tumour-to-stomach ratio is on record as 3.0±0.7. Moreover, in series [3], the “Tumour uptake, FaDu” value is given as 1.0±0.2 %ID/g; the “Tumour-to-blood ratio, FaDu” value stood at 5.8±0.9; the Tumour-to-duodenum ratio is 0.3±0.07; the Tumour-to-heart ratio is listed as 4.4±1.4. In addition, in series [3], the Tumour-to-kidneys ratio was determined as 0.5±0.1, the Tumour-to-liver ratio is 0.8±0.2, the Tumour-to-lung ratio is 1.5±0.4 and the Tumour-to-muscle ratio came to 4.8±1.2. In addition, in series [3], the Tumour-to-pancreas ratio was 4.6±1.0, the Tumour-to-spleen ratio amounted to 0.9±0.2 and the Tumour-to-stomach ratio is reported as 0.8±0.2. The molecule also had a tissue uptake at 1 h in series [4] of 0.7 ± 0.1 %ID/g.
